Laboratory results: ChEMBL document CHEMBL4706553, “Discovery of potent small molecule PROTACs targeting mutant EGFR” (Eur J Med Chem, 2020)
Active and inactive are the calls of the source. The rule behind the calls is not given here.

How the values were obtained:
[1] = system: von Hippel-Lindau disease tumor suppressor/Epidermal growth factor receptor (Homo sapiens), P00533+P40337 [L858R,T790M]; test: Protac activity at VHL/EGFR L858R/T790M mutant in human H1975 cells assessed as induction of degradation of EGFR at 100 to 333 nM precultured in medium without FBS followed by incubation with compound for 16 hrs by Western blot analysis; type: cell-based; details: NCI-H1975, dose 100-333 nM
Procedure, shortened: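 HCC827 or H1975 cells precultured 8 h in medium with or without FBS, then treated at the stated concentrations for 16 h. EGFR protein by Western blot; n = 3.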

[2] = system: NCI-H1975; test: Antiproliferative activity against human H1975 cells expressing EGFR L858R/T790M mutant assessed as cell growth inhibition measured after 72 hrs by MTT assay; type: functional, cell-based; details: NCI-H1975, 72 h
Procedure, shortened: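 MTT assay on H1975 cells grown in RPMI-1640 with 10% heat-inactivated FBS and 1% penicillin-streptomycin at 37 °C and 5% CO₂. Cells were seeded at 3000–8000 per well and left 24 h, then exposed to a concentration series for 72 h. MTT (5 mg/mL stock in PBS) was added for 4 h, supernatant removed and formazan dissolved in DMSO. IC50 was fitted by nonlinear regression (log inhibitor vs response).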

[3] = system: von Hippel-Lindau disease tumor suppressor/Epidermal growth factor receptor (Homo sapiens), P00533+P40337 [L858R,T790M]; test: Protac activity at VHL/EGFR L858R/T790M mutant in human H1975 cells assessed as induction of degradation of EGFR by measuring reduction in Akt phosphorylation at 100 nM incubated for 48 hrs by Western blot analysis; type: cell-based; details: NCI-H1975
Procedure, shortened: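 HCC827 or H1975 cells treated at the stated concentrations for 48 h. Lysates probed by Western blot for EGFR, P-EGFR, Akt and P-Akt (each 1:1000); n = 2.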

With `Cc1ncsc1-c1ccc(CNC(=O)[C@@H]2C[C@@H](O)CN2C(=O)[C@@H](NC(=O)CCCCCCN2CCN(c3ccc(Nc4ncc5nc(Nc6ccccc6)n(C6CCCC6)c5n4)cc3)CC2)C(C)(C)C)cc1` the Activity [1] was “Active”, the IC50 [2] was 203 nM and the Activity [3] was “Active”.
